# Data: ChEMBL document CHEMBL4251626, “4β-amidotriazole linked podophyllotoxin congeners: DNA topoisomerase-IIα inhibition and potential anticancer agents for prostate cancer” (Eur J Med Chem, 2018)
# System: HepG2
# Experiment: Antiproliferative activity against human HepG2 cells after 48 hrs by MTT assay
# Format: functional, cell-based
# Conditions: HepG2, 48 h
# Summary of the method: (§1)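 Cells in DMEM/10% FBS pre-incubated 24 h at 37 °C, then compound-treated 48 h (10 mM DMSO stock diluted in medium). MTT (10 µL of 5 mg/mL) added for 4 h; formazan dissolved in DMSO, absorbance read at 570 nm. IC50 = 50% inhibitory concentration, mean of three individual experiments.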
row,Structure (SMILES),IC50 [µM]
1,"COc1cc([C@@H]2c3cc4c(cc3C(NC(=O)c3cn(-c5ccc(F)cc5)nn3)[C@H]3COC(=O)[C@H]23)OCO4)cc(OC)c1OC (single isomer, unassigned)",10.9
2,"COc1cc([C@@H]2c3cc4c(cc3C(NC(=O)c3cn(Cc5ccc6c(c5)OCO6)nn3)[C@H]3COC(=O)[C@H]23)OCO4)cc(OC)c1OC (single isomer, unassigned)",26.6
3,"COc1cc(Cn2cc(C(=O)NC3c4cc5c(cc4[C@@H](c4cc(OC)c(OC)c(OC)c4)[C@H]4C(=O)OC[C@H]34)OCO5)nn2)cc(OC)c1 (single isomer, unassigned)",14.2
4,"COc1ccc(Cn2cc(C(=O)NC3c4cc5c(cc4[C@@H](c4cc(OC)c(OC)c(OC)c4)[C@H]4C(=O)OC[C@H]34)OCO5)nn2)cc1OC (single isomer, unassigned)",12.7
5,"COc1cc([C@@H]2c3cc4c(cc3C(NC(=O)c3cn(-c5ccc6c(c5)OCO6)nn3)[C@H]3COC(=O)[C@H]23)OCO4)cc(OC)c1OC (single isomer, unassigned)",9.94
6,"COc1cc([C@@H]2c3cc4c(cc3C(NC(=O)c3cn(-c5cc(OC)c(OC)c(OC)c5)nn3)[C@H]3COC(=O)[C@H]23)OCO4)cc(OC)c1OC (single isomer, unassigned)",0.957
7,"COc1ccc(-n2cc(C(=O)NC3c4cc5c(cc4[C@@H](c4cc(OC)c(OC)c(OC)c4)[C@H]4C(=O)OC[C@H]34)OCO5)nn2)cc1OC (single isomer, unassigned)",11.7
8,COc1cc([C@@H]2c3cc4c(cc3[C@H](O)[C@H]3COC(=O)[C@H]23)OCO4)cc(OC)c1OC [PODOFILOX],6.63

# System: DU-145
# Experiment: Antiproliferative activity against human DU145 cells after 48 hrs by MTT assay
# Format: functional, cell-based
# Conditions: DU-145, 48 h
# Summary of the method: as §1
row,Structure (SMILES),IC50 [µM]
1,"COc1cc([C@@H]2c3cc4c(cc3C(NC(=O)c3cn(-c5ccc(F)cc5)nn3)[C@H]3COC(=O)[C@H]23)OCO4)cc(OC)c1OC (single isomer, unassigned)",9.44
2,"COc1cc([C@@H]2c3cc4c(cc3C(NC(=O)c3cn(Cc5ccc6c(c5)OCO6)nn3)[C@H]3COC(=O)[C@H]23)OCO4)cc(OC)c1OC (single isomer, unassigned)",27.7
3,"COc1cc(Cn2cc(C(=O)NC3c4cc5c(cc4[C@@H](c4cc(OC)c(OC)c(OC)c4)[C@H]4C(=O)OC[C@H]34)OCO5)nn2)cc(OC)c1 (single isomer, unassigned)",14.6
4,"COc1ccc(Cn2cc(C(=O)NC3c4cc5c(cc4[C@@H](c4cc(OC)c(OC)c(OC)c4)[C@H]4C(=O)OC[C@H]34)OCO5)nn2)cc1OC (single isomer, unassigned)",13.5
5,"COc1cc([C@@H]2c3cc4c(cc3C(NC(=O)c3cn(-c5ccc6c(c5)OCO6)nn3)[C@H]3COC(=O)[C@H]23)OCO4)cc(OC)c1OC (single isomer, unassigned)",8.92
6,"COc1cc([C@@H]2c3cc4c(cc3C(NC(=O)c3cn(-c5cc(OC)c(OC)c(OC)c5)nn3)[C@H]3COC(=O)[C@H]23)OCO4)cc(OC)c1OC (single isomer, unassigned)",8.54
7,"COc1ccc(-n2cc(C(=O)NC3c4cc5c(cc4[C@@H](c4cc(OC)c(OC)c(OC)c4)[C@H]4C(=O)OC[C@H]34)OCO5)nn2)cc1OC (single isomer, unassigned)",14.5
8,COc1cc([C@@H]2c3cc4c(cc3[C@H](O)[C@H]3COC(=O)[C@H]23)OCO4)cc(OC)c1OC [PODOFILOX],4.15

# System: A549
# Experiment: Antiproliferative activity against human A549 cells after 48 hrs by MTT assay
# Format: functional, cell-based
# Conditions: A549, 48 h
# Summary of the method: as §1
row,Structure (SMILES),IC50 [µM]
1,"COc1cc([C@@H]2c3cc4c(cc3C(NC(=O)c3cn(-c5ccc(F)cc5)nn3)[C@H]3COC(=O)[C@H]23)OCO4)cc(OC)c1OC (single isomer, unassigned)",14.1
2,"COc1cc([C@@H]2c3cc4c(cc3C(NC(=O)c3cn(Cc5ccc6c(c5)OCO6)nn3)[C@H]3COC(=O)[C@H]23)OCO4)cc(OC)c1OC (single isomer, unassigned)",34.5
3,"COc1cc(Cn2cc(C(=O)NC3c4cc5c(cc4[C@@H](c4cc(OC)c(OC)c(OC)c4)[C@H]4C(=O)OC[C@H]34)OCO5)nn2)cc(OC)c1 (single isomer, unassigned)",32.4
4,"COc1ccc(Cn2cc(C(=O)NC3c4cc5c(cc4[C@@H](c4cc(OC)c(OC)c(OC)c4)[C@H]4C(=O)OC[C@H]34)OCO5)nn2)cc1OC (single isomer, unassigned)",19.6
5,"COc1cc([C@@H]2c3cc4c(cc3C(NC(=O)c3cn(-c5ccc6c(c5)OCO6)nn3)[C@H]3COC(=O)[C@H]23)OCO4)cc(OC)c1OC (single isomer, unassigned)",0.974
6,"COc1cc([C@@H]2c3cc4c(cc3C(NC(=O)c3cn(-c5cc(OC)c(OC)c(OC)c5)nn3)[C@H]3COC(=O)[C@H]23)OCO4)cc(OC)c1OC (single isomer, unassigned)",14.7
7,"COc1ccc(-n2cc(C(=O)NC3c4cc5c(cc4[C@@H](c4cc(OC)c(OC)c(OC)c4)[C@H]4C(=O)OC[C@H]34)OCO5)nn2)cc1OC (single isomer, unassigned)",12.2
8,COc1cc([C@@H]2c3cc4c(cc3[C@H](O)[C@H]3COC(=O)[C@H]23)OCO4)cc(OC)c1OC [PODOFILOX],4.6

# System: NIH3T3
# Experiment: Antiproliferative activity against mouse NIH/3T3 cells after 48 hrs by MTT assay
# Format: cell-based
# Conditions: NIH3T3, 48 h
# Summary of the method: as §1
row,Structure (SMILES),IC50 [µM]
1,"COc1cc([C@@H]2c3cc4c(cc3C(NC(=O)c3cn(-c5ccc(F)cc5)nn3)[C@H]3COC(=O)[C@H]23)OCO4)cc(OC)c1OC (single isomer, unassigned)",98.1
2,"COc1cc([C@@H]2c3cc4c(cc3C(NC(=O)c3cn(Cc5ccc6c(c5)OCO6)nn3)[C@H]3COC(=O)[C@H]23)OCO4)cc(OC)c1OC (single isomer, unassigned)",69.5
3,"COc1cc(Cn2cc(C(=O)NC3c4cc5c(cc4[C@@H](c4cc(OC)c(OC)c(OC)c4)[C@H]4C(=O)OC[C@H]34)OCO5)nn2)cc(OC)c1 (single isomer, unassigned)",81.3
4,"COc1ccc(Cn2cc(C(=O)NC3c4cc5c(cc4[C@@H](c4cc(OC)c(OC)c(OC)c4)[C@H]4C(=O)OC[C@H]34)OCO5)nn2)cc1OC (single isomer, unassigned)",83.8
5,"COc1cc([C@@H]2c3cc4c(cc3C(NC(=O)c3cn(-c5ccc6c(c5)OCO6)nn3)[C@H]3COC(=O)[C@H]23)OCO4)cc(OC)c1OC (single isomer, unassigned)",67.2
6,"COc1cc([C@@H]2c3cc4c(cc3C(NC(=O)c3cn(-c5cc(OC)c(OC)c(OC)c5)nn3)[C@H]3COC(=O)[C@H]23)OCO4)cc(OC)c1OC (single isomer, unassigned)",79.6
7,"COc1ccc(-n2cc(C(=O)NC3c4cc5c(cc4[C@@H](c4cc(OC)c(OC)c(OC)c4)[C@H]4C(=O)OC[C@H]34)OCO5)nn2)cc1OC (single isomer, unassigned)",66.2

# System: HT-29
# Experiment: Antiproliferative activity against human HT-29 cells after 48 hrs by MTT assay
# Format: functional, cell-based
# Conditions: HT-29, 48 h
# Summary of the method: as §1
row,Structure (SMILES),IC50 [µM]
1,"COc1cc([C@@H]2c3cc4c(cc3C(NC(=O)c3cn(-c5ccc(F)cc5)nn3)[C@H]3COC(=O)[C@H]23)OCO4)cc(OC)c1OC (single isomer, unassigned)",13.8
2,"COc1cc([C@@H]2c3cc4c(cc3C(NC(=O)c3cn(Cc5ccc6c(c5)OCO6)nn3)[C@H]3COC(=O)[C@H]23)OCO4)cc(OC)c1OC (single isomer, unassigned)",36.4
3,"COc1cc(Cn2cc(C(=O)NC3c4cc5c(cc4[C@@H](c4cc(OC)c(OC)c(OC)c4)[C@H]4C(=O)OC[C@H]34)OCO5)nn2)cc(OC)c1 (single isomer, unassigned)",27.4
4,"COc1ccc(Cn2cc(C(=O)NC3c4cc5c(cc4[C@@H](c4cc(OC)c(OC)c(OC)c4)[C@H]4C(=O)OC[C@H]34)OCO5)nn2)cc1OC (single isomer, unassigned)",13.5
5,"COc1cc([C@@H]2c3cc4c(cc3C(NC(=O)c3cn(-c5ccc6c(c5)OCO6)nn3)[C@H]3COC(=O)[C@H]23)OCO4)cc(OC)c1OC (single isomer, unassigned)",17.9
6,"COc1cc([C@@H]2c3cc4c(cc3C(NC(=O)c3cn(-c5cc(OC)c(OC)c(OC)c5)nn3)[C@H]3COC(=O)[C@H]23)OCO4)cc(OC)c1OC (single isomer, unassigned)",8.54
7,"COc1ccc(-n2cc(C(=O)NC3c4cc5c(cc4[C@@H](c4cc(OC)c(OC)c(OC)c4)[C@H]4C(=O)OC[C@H]34)OCO5)nn2)cc1OC (single isomer, unassigned)",15.1
8,COc1cc([C@@H]2c3cc4c(cc3[C@H](O)[C@H]3COC(=O)[C@H]23)OCO4)cc(OC)c1OC [PODOFILOX],4.78

# System: MCF7
# Experiment: Antiproliferative activity against human MCF7 cells after 48 hrs by MTT assay
# Format: functional, cell-based
# Conditions: MCF7, 48 h
# Summary of the method: as §1
row,Structure (SMILES),IC50 [µM]
1,"COc1cc([C@@H]2c3cc4c(cc3C(NC(=O)c3cn(-c5ccc(F)cc5)nn3)[C@H]3COC(=O)[C@H]23)OCO4)cc(OC)c1OC (single isomer, unassigned)",6.7
2,"COc1cc([C@@H]2c3cc4c(cc3C(NC(=O)c3cn(Cc5ccc6c(c5)OCO6)nn3)[C@H]3COC(=O)[C@H]23)OCO4)cc(OC)c1OC (single isomer, unassigned)",34.5
3,"COc1cc(Cn2cc(C(=O)NC3c4cc5c(cc4[C@@H](c4cc(OC)c(OC)c(OC)c4)[C@H]4C(=O)OC[C@H]34)OCO5)nn2)cc(OC)c1 (single isomer, unassigned)",13.9
4,"COc1ccc(Cn2cc(C(=O)NC3c4cc5c(cc4[C@@H](c4cc(OC)c(OC)c(OC)c4)[C@H]4C(=O)OC[C@H]34)OCO5)nn2)cc1OC (single isomer, unassigned)",12.2
5,"COc1cc([C@@H]2c3cc4c(cc3C(NC(=O)c3cn(-c5ccc6c(c5)OCO6)nn3)[C@H]3COC(=O)[C@H]23)OCO4)cc(OC)c1OC (single isomer, unassigned)",7.61
6,"COc1cc([C@@H]2c3cc4c(cc3C(NC(=O)c3cn(-c5cc(OC)c(OC)c(OC)c5)nn3)[C@H]3COC(=O)[C@H]23)OCO4)cc(OC)c1OC (single isomer, unassigned)",7.34
7,"COc1ccc(-n2cc(C(=O)NC3c4cc5c(cc4[C@@H](c4cc(OC)c(OC)c(OC)c4)[C@H]4C(=O)OC[C@H]34)OCO5)nn2)cc1OC (single isomer, unassigned)",8.04
8,COc1cc([C@@H]2c3cc4c(cc3[C@H](O)[C@H]3COC(=O)[C@H]23)OCO4)cc(OC)c1OC [PODOFILOX],3.06

# System: HeLa
# Experiment: Antiproliferative activity against human HeLa cells after 48 hrs by MTT assay
# Format: functional, cell-based
# Conditions: not given
# Summary of the method: as §1
row,Structure (SMILES),IC50 [µM]
1,"COc1cc([C@@H]2c3cc4c(cc3C(NC(=O)c3cn(-c5ccc(F)cc5)nn3)[C@H]3COC(=O)[C@H]23)OCO4)cc(OC)c1OC (single isomer, unassigned)",78.6
2,"COc1cc([C@@H]2c3cc4c(cc3C(NC(=O)c3cn(Cc5ccc6c(c5)OCO6)nn3)[C@H]3COC(=O)[C@H]23)OCO4)cc(OC)c1OC (single isomer, unassigned)",32.9
3,"COc1cc(Cn2cc(C(=O)NC3c4cc5c(cc4[C@@H](c4cc(OC)c(OC)c(OC)c4)[C@H]4C(=O)OC[C@H]34)OCO5)nn2)cc(OC)c1 (single isomer, unassigned)",25.8
4,"COc1ccc(Cn2cc(C(=O)NC3c4cc5c(cc4[C@@H](c4cc(OC)c(OC)c(OC)c4)[C@H]4C(=O)OC[C@H]34)OCO5)nn2)cc1OC (single isomer, unassigned)",12.4
5,"COc1cc([C@@H]2c3cc4c(cc3C(NC(=O)c3cn(-c5ccc6c(c5)OCO6)nn3)[C@H]3COC(=O)[C@H]23)OCO4)cc(OC)c1OC (single isomer, unassigned)",47.7
6,"COc1cc([C@@H]2c3cc4c(cc3C(NC(=O)c3cn(-c5cc(OC)c(OC)c(OC)c5)nn3)[C@H]3COC(=O)[C@H]23)OCO4)cc(OC)c1OC (single isomer, unassigned)",10.2
7,"COc1ccc(-n2cc(C(=O)NC3c4cc5c(cc4[C@@H](c4cc(OC)c(OC)c(OC)c4)[C@H]4C(=O)OC[C@H]34)OCO5)nn2)cc1OC (single isomer, unassigned)",18.6
8,COc1cc([C@@H]2c3cc4c(cc3[C@H](O)[C@H]3COC(=O)[C@H]23)OCO4)cc(OC)c1OC [PODOFILOX],3.45
